Results as given in PMC4094378 (European journal of medicinal chemistry, 2014).

Legend:
[1] = tested on: panel of seven human cancer cell lines; experiment: Antiproliferative activity across the panel of seven cancer cell lines; format: cell-based; details: 4′-methoxy replaced by 4′-ethoxy
How it was run: (§1)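 Jurkat, CEM and SEM cells were grown in RPMI-1640, and HeLa, MCF-7, HT-29 and LoVo in DMEM, each with 10% FBS and penicillin/streptomycin. Wells got 8 × 10^3 cells and were preincubated 18 h at 37 °C in 5% CO2. Test compound from a 10 mM DMSO stock was diluted in medium (final DMSO ≤0.25%) and applied for 72 h. Read-out was MTT. IC50 is the concentration giving 50% inhibition of proliferation, from dose–response curves of ≥3 independent experiments, mean ± SE.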

HT-29 cells = experiment: Cell growth inhibitory activity; format: cell-based, human; details: read-out: IC50 HT-29; 72 h, MTT; mean ± SE
How it was run: as §1

LoVo cells = experiment: Cell growth inhibitory activity; format: cell-based, human; details: read-out: IC50 LoVo; 72 h, MTT; mean ± SE
How it was run: as §1

SEM cells = experiment: Cell growth inhibitory activity; format: cell-based, human; details: read-out: IC50 SEM; 72 h, MTT; mean ± SE
How it was run: as §1

CEM cells = experiment: Cell growth inhibitory activity; format: cell-based, human; details: read-out: IC50 CEM; 72 h, MTT; mean ± SE
How it was run: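 Human T-cell leukemia cells grown in RPMI-1640 with 10% FBS, penicillin G 115 units/mL and streptomycin 115 μg/mL. 8 × 10^3 cells/well were preincubated 18 h at 37 °C, 5% CO2, then exposed to graded compound concentrations in complete medium from 10 mM DMSO stocks (final DMSO ≤0.25%) for 72 h at 37 °C. Viability was read by MTT, and IC50 is the concentration inhibiting proliferation by 50%.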

MCF-7 cells = experiment: Cell growth inhibitory activity; format: cell-based, human; details: read-out: IC50 MCF-7; 72 h, MTT; mean ± SE
How it was run: as §1

HeLa cells = experiment: Cell growth inhibitory activity; format: cell-based, human; details: read-out: IC50 HeLa; 72 h, MTT; mean ± SE
How it was run: as §1

Jurkat cells = experiment: Cell growth inhibitory activity; format: cell-based, human; details: read-out: IC50 Jurkat; 72 h, MTT; mean ± SE
How it was run: as §1

Substance: 2-Bromo-N-(4-{(1E)-3-oxo-3-[(4-ethoxyphenyl)amino] prop-1-en-1-yl}phenyl)-acrylamide [4j]
- fold reduction in activity vs 4i [1]: 2–4 fold
- IC50 (HT-29 cells): 3400 ± 300 nM
- IC50 (LoVo cells): 850 ± 30 nM
- IC50 (SEM cells): 180 ± 40 nM
- IC50 (CEM cells): 98 ± 33 nM
- IC50 (MCF-7 cells): 5500 ± 1000 nM
- IC50 (HeLa cells): 2000 ± 130 nM
- IC50 (Jurkat cells): 930 ± 120 nM
